For 37 sequences, folding enthalpy and Tm results are on record in the array DNA melting data of Ke et al. (doi:10.1101/2024.01.08.574731).

The nature of series [1]: folding enthalpy; higher = less favourable; fluorescence melt of hairpins on a sequencing array, two-state fit. Conditions: sodium 0.088 M. In a few lines:
(§1)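 Hairpins were imaged by Cy3 fluorescence on a sequenced MiSeq flow cell with annealed Cy3 and quencher oligos, in 50 mM Na-HEPES pH 8.0, 25 mM NaCl, in 2.5 °C steps up to 60 °C. Bootstrapped two-state fits of normalised signals gave melting temperature and folding enthalpy. Four replicates were combined by inverse variance, and fitted temperatures were raised by 9.35 °C to match UV melts.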

Series [2] in a line: melting temperature; fluorescence melt of hairpins on a sequencing array, two-state fit, raised by 9.35 °C to match UV melts. Conditions: sodium 0.088 M. The method, boiled down:
as §1

For GGGCGGCGAAAGCCCCCC (((.(((....))).))), in series [1], the folding enthalpy was -16.6 kcal/mol. In addition, in series [2], the Tm was 63.9 °C.
As to GGGCGGGGAAACCCACCC (((.(((....))).))), the folding enthalpy in series [1] was -40.7 kcal/mol. Moreover, in series [2], the Tm amounted to 54.6 °C.
With GGGCGGGGAAACTCGCCC (((((.(....).))))), the folding enthalpy in series [1] is -41.3 kcal/mol. The Tm in series [2] amounted to 67.4 °C.
Take GGGCGTGCGAAAGCACCC (((..(((....)))))): in series [1], the folding enthalpy was -13 kcal/mol. In addition, the Tm in series [2] amounted to 54.4 °C.
For the sequence GGGCGTGGAAACACGTCC ((.((((....)))).)), the folding enthalpy in series [1] was -36.1 kcal/mol. Besides, the Tm in series [2] came to 62.1 °C.
Turning to GGGCGTGGAAACGCGCCC (((((.(....).))))), the folding enthalpy in series [1] was -22.5 kcal/mol. In addition, the Tm in series [2] was 68.3 °C.
On to GGGCTAGGAAACTAGTCC ((.((((....)))).)), for which the folding enthalpy in series [1] is -37.6 kcal/mol. For the same sequence, the Tm in series [2] amounted to 52.4 °C.
For GGGCTAGGAAACTGGCCC ((((.((....)).)))), the folding enthalpy in series [1] was -41.4 kcal/mol. In series [2], the Tm was found to be 58.2 °C.
The matching figures for GGGCTCGAAAGAGAACCC ((((((....)))..))): -19.5 kcal/mol and 45.2 °C.
The matching figures for GGGCTCGAAAGAGACCC ((((((....))).))): -20.9 kcal/mol and 66.8 °C.
Take GGGCTCGAAAGAGCACCC ((((((....)))..))): in series [1], the folding enthalpy is -12.2 kcal/mol. The Tm in series [2] is 58.1 °C.
The matching figures for GGGCTCGGAAACGGGTCC ((.(.((....)).).)): -34.5 kcal/mol and 48.6 °C.
On to GGGCTGGGAAACCGGCCC ((((.((....)).)))), for which, in series [1], the folding enthalpy is -29.2 kcal/mol. The Tm in series [2] is 67.2 °C.
For GGGCTGGGAAACCGGCTC (.((.((....)).)).), in that order: -19.7 kcal/mol and 49.1 °C.
For the sequence GGGCTTCCGAAAGGACCC (((..(((....)))))), in series [1], the folding enthalpy was -23.4 kcal/mol. Further, in series [2], the Tm came out at 39.9 °C.
On to GGGCTTCGAAAGAATCCC (((.(((....))).))), for which the folding enthalpy in series [1] is -33 kcal/mol. Also, the Tm in series [2] is 46.4 °C.
Regarding GGGCTTGCGAAAGCACCC (((..(((....)))))), the folding enthalpy in series [1] was -15.8 kcal/mol. The Tm in series [2] worked out at 45.6 °C.
Regarding GGGCTTGGAAACAAGTCC ((.((((....)))).)), in series [1], the folding enthalpy was -50.9 kcal/mol. Besides, in series [2], the Tm came out at 54.6 °C.
On to GGGCTTGGAAACGAGTCC ((.((.(....).)).)), for which the folding enthalpy in series [1] is -32.8 kcal/mol. In series [2], the Tm came out at 43.9 °C.
On to GGGGAAGGAAACTCCCCC ((((.((....)).)))), for which, in series [1], the folding enthalpy is -24.8 kcal/mol. The Tm in series [2] stood at 46.9 °C.
As for GGGGACCGAAAGGTTCCC (((.(((....))).))), the folding enthalpy in series [1] was -43.5 kcal/mol. Further, the Tm in series [2] is 66.3 °C.
Take GGGGACGAAAGTCAGCCC ((((((....)))..))): in series [1], the folding enthalpy is -15.4 kcal/mol. The Tm in series [2] was found to be 49.5 °C.
The matching figures for GGGGACGAAAGTCGTCCC ((((((....)))..))): -20.8 kcal/mol and 61.3 °C.
GGGGACGAAAGTCTCCC ((((((....))).))): the folding enthalpy in series [1] was -23.9 kcal/mol. In addition, the Tm in series [2] is 60 °C.
As to GGGGACGAAAGTCTCCCC ((((((....)))..))), in series [1], the folding enthalpy was -14.3 kcal/mol. In addition, the Tm in series [2] was determined as 58.2 °C.
As to GGGGACGGAAACATCCCC (((((.(....).))))), the folding enthalpy in series [1] is -32.8 kcal/mol. Also, the Tm in series [2] is 47 °C.
The matching figures for GGGGACGGAAACGCCCCC ((((.((....)).)))): -26.1 kcal/mol and 57.9 °C.
GGGGAGGCGAAAGCCCCC (((..(((....)))))): the folding enthalpy in series [1] was -14.2 kcal/mol. Also, the Tm in series [2] is 64.5 °C.
Turning to GGGGAGGGAAACCTCCTC (.(((((....))))).), the folding enthalpy in series [1] was -15.6 kcal/mol. The Tm in series [2] was determined as 53.4 °C.
On to GGGGATCGAAAGATACCC (((.(((....))).))), for which the folding enthalpy in series [1] was -43.2 kcal/mol. In series [2], the Tm came out at 62.3 °C.
Turning to GGGGATGGAAACGTTCCC (((.(.(....).).))), the folding enthalpy in series [1] is -30 kcal/mol. For the same sequence, the Tm in series [2] was determined as 39 °C.
Turning to GGGGCAGGAAACCACCCC ((((..(....)..)))), the folding enthalpy in series [1] was -28.6 kcal/mol. In addition, the Tm in series [2] amounted to 36.6 °C.
The matching figures for GGGGCAGGAAACTACCCC ((((.((....)).)))): -29.4 kcal/mol and 49 °C.
The matching figures for GGGGCAGGAAACTGCCTC (.(((((....))))).): -13.1 kcal/mol and 59.6 °C.
The matching figures for GGGGCAGGAAACTGCTCC ((.((((....)))).)): -36.6 kcal/mol and 60.2 °C.
GGGGCCACGAAAGTGCCC (((..(((....)))))): in series [1], the folding enthalpy is -26.2 kcal/mol. The Tm in series [2] came out at 60 °C.
GGGGCCGAAAGGCATCCC ((((((....)))..))): in series [1], the folding enthalpy was -13.9 kcal/mol. For the same sequence, in series [2], the Tm was determined as 54.9 °C.
